Biological target: Protease (Human immunodeficiency virus 1, UniProt Q9YQ12)
Assay: Inhibition of wild type HIV1 protease by FRET assay
In short: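 Recombinant HIV-1 protease Q7K, desalted into 20 mM sodium acetate pH 5, apparent concentration ~50 nM (UV 280 nm). Inhibitors in DMSO, 12 concentrations, added with protease to buffer pH 4.7 (0.1 M NaOAc, 1 M NaCl, 1 mM EDTA, 1 mM DTT, 2% DMSO, 1 mg/mL BSA). Cleavage started by injecting EDANS/DABCYL peptide substrate. Ki from initial velocities fitted to the Morrison equation.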

Sequence of Protease (Q9YQ12 whole entry): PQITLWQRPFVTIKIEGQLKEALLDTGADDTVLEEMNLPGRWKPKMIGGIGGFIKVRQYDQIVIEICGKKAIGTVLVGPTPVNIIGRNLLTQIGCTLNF

Ki: 1 pM
Compound: COc1ccc(S(=O)(=O)N(CC(C)C)C[C@@H](O)[C@H](Cc2ccccc2)NC(=O)[C@@H]2CN(c3cccc(C(C)=O)c3)C(=O)O2)cc1 [(5S)-3-(3-Acetylphenyl)-N-[(1S,2R)-1-benzyl-2-hydroxy-3-[isobutyl[(4-methoxyphenyl)sulfonyl]amino]propyl]-2-oxooxazolidine-5-carboxamide]
